# Rows were chosen to be rich in hits. Some 0.72% of all compounds tested hit in one or more screens of this group.
# bIAP inh – intestinal alkaline phosphatase (bovine) inhibition; purified bovine IAP, CDP-star luminescence, 30 min; inhibition, % at 20 µM; 190,000 tested, under 10 active; AID 1019;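 active means over 50% inhibition of intestinal alkaline phosphatase at 20 µM in the single-dose screen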
#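 Incubation: 30 min reaction at room temperature / Material: purified bovine intestinal alkaline phosphatase (IAP) enzyme / Input: enzyme at 1/65,000,000 dilution / Dosing: 20 µM single dose / Signal: CDP-star luminescence signal / Reagent: CDP-star chemiluminescent phosphatase substrate, 30 µM final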
# mIAP activ – increases mouse intestinal alkaline phosphatase activity. muIAP, CDP-Star luminescence, 30 min; active compounds read high; 1 = vehicle-only enzyme signal, 0 = enzyme-free wells. 330,000 tested, 0.24% active. AID 2805. activation factor at 10 µM;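 active means activation factor of at least 2 at 20 µM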
#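 Assay system: mouse IAP enzyme; Reagent: CDP-Star chemiluminescent phosphatase substrate; Compound: DMSO-dissolved test compounds; Incubation: 30 min, room temperature; Technique: luminescence from enzymatic CDP-Star hydrolysis; Controls: DMSO-only wells and no-enzyme negative control.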
# hIAP act – human IAP activation; purified human IAP, CDP-Star luminescence, 30 min; active compounds read high; 1 = vehicle-only enzyme, 0 = enzyme-free background; 330,000 tested, 0.16% active; activation factor at 10 µM;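 active means activation factor of the enzyme at least 2-fold when tested at 20 µM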
# Target sequence (P09923 whole entry, looked up): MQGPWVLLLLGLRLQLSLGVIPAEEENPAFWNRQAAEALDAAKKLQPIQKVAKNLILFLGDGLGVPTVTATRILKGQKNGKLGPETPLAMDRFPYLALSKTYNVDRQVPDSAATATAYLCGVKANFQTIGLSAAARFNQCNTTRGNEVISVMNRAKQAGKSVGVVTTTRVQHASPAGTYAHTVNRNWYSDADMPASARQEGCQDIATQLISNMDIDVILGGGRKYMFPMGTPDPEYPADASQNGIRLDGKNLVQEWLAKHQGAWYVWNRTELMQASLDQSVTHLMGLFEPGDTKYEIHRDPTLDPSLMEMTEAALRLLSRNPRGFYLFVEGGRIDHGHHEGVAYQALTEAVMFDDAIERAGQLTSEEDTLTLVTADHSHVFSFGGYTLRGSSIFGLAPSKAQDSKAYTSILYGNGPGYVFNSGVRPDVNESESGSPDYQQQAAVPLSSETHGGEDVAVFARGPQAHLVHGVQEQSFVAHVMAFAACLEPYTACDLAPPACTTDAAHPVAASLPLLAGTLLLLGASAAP
# mIAP inh – mouse IAP inhibition. purified mouse IAP, CDP-Star luminescence, 30 min. inhibition, % at 10 µM. 330,000 tested, 0.2% active. AID 2806;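 active means inhibition of at least 40% at 10 µM in the primary screen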;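 further: plate controls were DMSO with enzyme for no effect and no enzyme wells for full effect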
# bIAP activator – intestinal alkaline phosphatase (bovine) activation; purified bovine IAP, CDP-star luminescence, 30 min; active compounds read high; fold of DMSO-control signal, blank-subtracted; activation factor at 20 µM; 200,000 tested, 0.17% active; AID 1016;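 active means activation factor of 2 or more at 20 µM, a signal rise over negative controls twice the positive control's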
# hIAP inh – blocks human intestinal alkaline phosphatase. 330,000 tested, 0.12% active. purified IAP, CDP-Star luminescence, 30 min. inhibition, % at 10 µM. P09923;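 active means inhibition reaching a set limit with compound at 10 µM in the primary screen, cut at about 35% in these data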;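 further: plate controls were DMSO wells with enzyme for no effect and no-enzyme buffer wells for full effect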
# hIAP act confirm – human IAP activation confirmation; shares compounds with hIAP act; purified IAP, CDP-Star luminescence, 30 min; active compounds read low; activation (%Activity, negative = activation), % at 8.3 µM; 880 tested, 10% active; AID 434926;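 active means at least twofold enzyme activation in any of six single-dose repeats, which the averaged readout prints as negative percent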
# mIAP inh conf – mouse IAP inhibition confirmation | shares compounds with mIAP inh | purified mouse IAP, CDP-Star luminescence, 30 min | inhibition, % at 10 µM | 11,000 tested, 4.7% active;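 active means inhibition of at least 40% at 10 µM in either of the two replicates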;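 further: plate controls were DMSO wells with enzyme for no effect and buffer wells lacking enzyme for full effect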
# Numbers without * were called inactive; i = inactive; . = not tested or not shown.
SMILES,bIAP inh,mIAP activ,hIAP act,mIAP inh,bIAP activator,hIAP inh,hIAP act confirm,mIAP inh conf
O=C(NN1C(=O)/C(=C/c2ccc(O)c(O)c2)SC1=S)c1ccccc1,.,0.56,0.31,44*,.,69*,2,78*
CCn1c(SCC(=O)NC2CC2)nnc1-c1cccc(OC)c1,.,1,1.2,-2,.,-18,.,.
COC(=O)C/C=N/N=C1/NC(=O)/C(=C/C(=O)O)S1,.,0.47,0.82,54*,.,18,.,42*
O=C(CSc1nc2ccccc2c(=O)n1-c1ccccc1Cl)NC1CCS(=O)(=O)C1 (stereo unspecified),.,0.98,0.95,2,.,5,.,.
CC(C)Nc1nc(NC(C)C)nc(Oc2ccc(OCc3ccccc3)nn2)n1,3,1,0.63,-3,1,37*,-39,.
Cc1c(C(=O)N/N=C/c2c(O)ccc3ccccc23)nnn1-c1nonc1N,.,0.79,2*,21,.,-105,-86*,.
Cc1cccc(OCC(=O)NCC(C)(C)N2CCOCC2)c1,.,1,1.1,-2,.,-14,.,.
COc1ccccc1CNC(=O)c1cc(-c2ccccc2)nn1Cc1cc(C)no1,.,1.6,0.98,-57,.,2,.,.
Cc1ccc(CNC(=S)NC2CCC(C(C)(C)C)CC2)cc1 (stereo unspecified),.,4.5*,2.1*,-355,.,-107,-26,-100
CN(CC(=O)NC(c1ccccc1)c1ccccc1)Cc1nc2ccccc2c(=O)[nH]1,-149,2.1*,2.2*,-109,2.5*,-122,-7,-171
O=C(NC1CCCC1)C(c1ccccn1)N(C(=O)c1csnn1)c1ccccc1Cl (stereo unspecified),.,1,0.98,0,.,2,.,.
O=C(CCCc1ccccc1)Nc1ccnn1C1CCN(Cc2ccc(Cl)cc2)CC1,.,2.5*,2.9*,-150,.,-195,-2,-118
COc1ccc(OC)c(NC(=O)c2cc(-c3cc(C)ccc3O)n[nH]2)c1,.,1,2.1*,-2,.,-108,-42*,.
CCOc1ccc(S(=O)(=O)N2CCC(C(=O)NCCc3ccccc3)CC2)cc1,.,1,1.1,-4,.,-14,.,.
CCOc1cccc(CN2CCC(n3nccc3NC(=O)CCCc3ccccc3)CC2)c1,.,2.4*,3.5*,-138,.,-246,-10,-130
COc1cc(C=C2C(=O)c3ccccc3C2=O)ccc1O,.,0.73,0.68,27,.,32,.,.
COc1cc(/C=C/C(O)=C/C(=O)/C=C/c2ccc(O)cc2)ccc1O,.,0.47,0.65,53*,.,35*,11,48*
Cn1c(=O)n(CC(=O)NCC2CCCO2)c(=O)c2c3c(sc21)COC(C)(C)C3 (stereo unspecified),.,0.97,1.1,3,.,-11,.,.
COC(=O)[C@@H]1[C@H](CCc2ccccc2)NC(=O)N(Cc2ccccc2)[C@@H]1C,.,1,1,0,.,0,.,.
Cc1ccc(S(=O)(=O)N(C)C[C@@H]2Oc3ccc(NC(=O)Nc4cccc5ccccc45)cc3C(=O)N([C@H](C)CO)C[C@H]2C)cc1,.,3.3*,1.1,-225,.,-9,.,-113
CCCCN(Cc1ccco1)C(=O)C1CCCN(c2ncnc3c2nc2n3CCCCC2)C1 (stereo unspecified),.,0.94,1.1,6,.,-7,.,.
COc1cc(NC(=O)NCC2CCN(Cc3ccccc3C)CC2)cc(OC)c1OC,.,3.5*,2.4*,-253,.,-141,30,-190
O=C(Nc1ccc(Cl)cc1)C1CC(=O)n2c(nc3ccccc32)N1 (stereo unspecified),2,2.7*,2*,-169,1,-104,-7,-106
NS(=O)(=O)c1ccc(N2N=C(c3ccccc3)CC2c2ccccc2Br)cc1 (stereo unspecified),.,1.8,.,-76,.,.,.,.
Cc1cccc(NC(=O)NCC2CCN(c3ccc(S(=O)(=O)N4CCOCC4)cc3)CC2)c1,.,3.5*,2.1*,-251,.,-108,-20,-156
